We go through 10 compounds from ChEMBL document CHEMBL1125679, “Novel caffeic acid derivatives: extremely potent inhibitors of 12-lipoxygenase” (J Med Chem, 1991).

Experiment [1] addresses T1, Polyunsaturated fatty acid lipoxygenase ALOX15B (Rattus norvegicus, UniProt Q8K4F2).
T1 sequence (Q8K4F2 whole entry): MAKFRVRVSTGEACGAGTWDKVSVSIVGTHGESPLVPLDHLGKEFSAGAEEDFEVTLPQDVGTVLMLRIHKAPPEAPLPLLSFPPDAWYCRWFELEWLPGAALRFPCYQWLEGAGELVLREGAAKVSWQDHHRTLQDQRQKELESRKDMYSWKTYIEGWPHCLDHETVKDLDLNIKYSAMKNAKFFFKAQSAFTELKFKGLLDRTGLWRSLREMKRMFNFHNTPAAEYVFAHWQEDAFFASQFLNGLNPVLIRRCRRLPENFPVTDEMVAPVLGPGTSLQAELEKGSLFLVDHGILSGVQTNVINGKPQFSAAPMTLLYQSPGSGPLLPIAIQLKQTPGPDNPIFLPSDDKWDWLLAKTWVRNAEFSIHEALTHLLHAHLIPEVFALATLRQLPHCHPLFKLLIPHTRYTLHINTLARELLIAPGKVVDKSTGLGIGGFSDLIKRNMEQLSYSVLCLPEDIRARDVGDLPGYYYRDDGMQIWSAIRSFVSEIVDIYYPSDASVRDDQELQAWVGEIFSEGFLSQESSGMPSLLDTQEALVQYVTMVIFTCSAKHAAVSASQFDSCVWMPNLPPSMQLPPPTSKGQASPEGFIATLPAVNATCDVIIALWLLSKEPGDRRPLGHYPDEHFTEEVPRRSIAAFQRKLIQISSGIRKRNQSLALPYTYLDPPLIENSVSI
In words: Inhibitory activity against 15-lipoxygenase in rat polymorphonuclear leukocytes. It is filed as cell-based. Put shortly:
(§1)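 Heparinized rat blood; PMNLs isolated by Ficoll/Hypaque gradient and hypotonic hemolysis, washed thrice in Hanks' solution, resuspended at 2 × 10^7 cells/mL in 1/15 M phosphate buffer pH 8.2 (>94% neutrophils, <1% platelets). Cells sonicated at 4 °C, given 1 mM CaCl2, incubated with [14C]arachidonic acid (0.2 µCi) 20 min at 37 °C; stopped by HCl acidification to pH 3.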

The target of experiment [2] is 12-lipoxygenase (Rattus norvegicus, UniProt F1LQ70). In words: Inhibitory activity against 12-lipoxygenase in rat platelet rich plasma. Type of experiment: cell-free.
For experiment [3], the target named is T2, Polyunsaturated fatty acid 5-lipoxygenase (Rattus norvegicus, UniProt P12527).
T2 sequence (P12527 whole entry): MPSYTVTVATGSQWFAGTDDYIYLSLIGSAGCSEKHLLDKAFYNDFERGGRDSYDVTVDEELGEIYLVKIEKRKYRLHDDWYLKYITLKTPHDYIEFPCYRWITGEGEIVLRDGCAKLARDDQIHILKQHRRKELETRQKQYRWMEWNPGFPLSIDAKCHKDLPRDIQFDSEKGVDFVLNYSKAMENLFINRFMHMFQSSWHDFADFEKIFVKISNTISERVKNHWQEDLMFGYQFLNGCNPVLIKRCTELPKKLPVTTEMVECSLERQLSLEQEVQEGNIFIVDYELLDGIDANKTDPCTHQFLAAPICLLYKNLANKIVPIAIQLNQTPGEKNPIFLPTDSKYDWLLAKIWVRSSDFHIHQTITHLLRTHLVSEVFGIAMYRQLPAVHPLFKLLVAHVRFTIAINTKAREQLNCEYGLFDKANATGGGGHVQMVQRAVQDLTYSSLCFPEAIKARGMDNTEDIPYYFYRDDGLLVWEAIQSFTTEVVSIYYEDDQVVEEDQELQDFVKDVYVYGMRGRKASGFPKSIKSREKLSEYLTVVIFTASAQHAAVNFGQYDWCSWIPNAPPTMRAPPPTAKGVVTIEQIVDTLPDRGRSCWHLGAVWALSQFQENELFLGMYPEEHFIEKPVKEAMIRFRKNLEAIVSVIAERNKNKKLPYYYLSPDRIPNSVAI
In words: Inhibitory activity against 5-lipoxygenase in rat polymorphonuclear leukocytes. It is filed as cell-based. A digest of the protocol: as §1

12-lipoxygenase, sequence (F1LQ70 whole entry, looked up): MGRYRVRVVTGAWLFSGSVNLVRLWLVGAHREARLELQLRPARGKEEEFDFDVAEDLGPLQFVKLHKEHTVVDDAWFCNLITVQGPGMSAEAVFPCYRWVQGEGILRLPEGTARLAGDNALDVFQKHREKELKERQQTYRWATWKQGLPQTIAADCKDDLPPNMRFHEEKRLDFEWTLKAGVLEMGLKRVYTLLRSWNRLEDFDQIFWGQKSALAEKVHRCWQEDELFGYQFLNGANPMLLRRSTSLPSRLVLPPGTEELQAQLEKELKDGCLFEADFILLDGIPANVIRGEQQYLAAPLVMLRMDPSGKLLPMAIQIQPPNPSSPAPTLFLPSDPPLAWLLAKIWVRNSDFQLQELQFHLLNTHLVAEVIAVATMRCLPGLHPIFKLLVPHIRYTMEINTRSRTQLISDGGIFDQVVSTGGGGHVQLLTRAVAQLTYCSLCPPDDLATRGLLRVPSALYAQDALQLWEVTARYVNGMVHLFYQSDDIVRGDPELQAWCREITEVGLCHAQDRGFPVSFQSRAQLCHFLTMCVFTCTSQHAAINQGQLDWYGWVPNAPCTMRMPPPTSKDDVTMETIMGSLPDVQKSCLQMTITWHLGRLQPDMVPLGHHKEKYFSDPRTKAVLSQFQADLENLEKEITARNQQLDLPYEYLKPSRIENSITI

For the compound `N#C/C(=C\c1ccc(O)c(O)c1)C(=O)OCCCc1ccccc1`, the results for the 50% inhibitory concentration (IC50) in experiment [1], in experiment [2] and in experiment [3] were 1.4 µM, 0.053 µM and 0.16 µM, respectively.
In the case of `N#C/C(=C\c1ccc(O)c(O)c1)C(=O)OCCCCCCCCn1ccnc1`, the IC50 is over 10 µM in experiment [1], 0.18 µM in experiment [2] and over 10 µM in experiment [3].
As for `N#C/C(=C\c1ccc(O)c(O)c1)C(=O)OCCCc1cccnc1`, the IC50 in experiment [1] is 3.93 µM; in experiment [2] it was 0.47 µM; in experiment [3], over 10 µM.
For `N#C/C(=C\c1ccc(O)c(O)c1)C(=O)OCCc1cccs1`, in that order: 0.5 µM, 0.013 µM and 0.09 µM.
The like results for `N#C/C(=C\c1ccc(O)c(O)c1)C(=O)OC/C=C/c1ccccc1` were, in that order, 3.33 µM, 0.063 µM and 1.89 µM.
The like results for `N#C/C(=C\c1ccc(O)c(O)c1)C(=O)OCCc1ccccc1` were, in that order, 0.43 µM, 0.051 µM and 0.16 µM.
Consider `COc1ccccc1CCOC(=O)/C(C#N)=C/c1ccc(O)c(O)c1`, for which the IC50 in experiment [1] worked out at 1.62 µM; in experiment [2] it was 0.064 µM; in experiment [3], 0.14 µM.
For the compound `CCOC(=O)/C(C#N)=C/c1ccc(O)c(O)c1`, the values for the half-maximal inhibitory concentration (IC50) in experiment [1], in experiment [2] and in experiment [3] were 0.33 µM, 0.033 µM and over 10 µM, respectively.
For `N#C/C(=C\c1ccc(O)c(O)c1)C(=O)OCCCCc1ccccc1`, in that order: 3.59 µM, 0.47 µM and 0.22 µM.
As for `O=c1cc(-c2ccccc2)oc2cc(O)c(O)c(O)c12` [BAICALEIN], the half-inhibitory concentration (IC50) in experiment [1] amounted to 0.26 µM; in experiment [2] it was 0.015 µM.
